One data set deals with Cytochrome P450 2D6 (Homo sapiens, UniProt P10635). Put plainly: Inhibition of CYP2D6 up to 50 uM. The class given is ADME.
In data set [1] the target is T1, Nuclear receptor subfamily 1 group I member 2 (Homo sapiens, UniProt O75469).
T1 sequence (O75469 whole entry): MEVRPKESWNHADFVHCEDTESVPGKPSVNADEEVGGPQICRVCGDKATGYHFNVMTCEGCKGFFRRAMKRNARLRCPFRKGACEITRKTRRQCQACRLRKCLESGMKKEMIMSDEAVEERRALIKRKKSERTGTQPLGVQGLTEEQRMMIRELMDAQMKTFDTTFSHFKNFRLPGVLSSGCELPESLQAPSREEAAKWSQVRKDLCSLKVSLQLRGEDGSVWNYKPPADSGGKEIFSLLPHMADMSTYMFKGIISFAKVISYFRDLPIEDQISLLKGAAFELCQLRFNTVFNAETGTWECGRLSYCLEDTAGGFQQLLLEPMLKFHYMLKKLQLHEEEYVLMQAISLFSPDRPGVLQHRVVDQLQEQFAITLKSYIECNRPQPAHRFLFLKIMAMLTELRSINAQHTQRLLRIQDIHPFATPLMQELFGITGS
Put plainly: Inhibition of PXR activation up to 50 uM.

For the next data set, the target named is Cytochrome P450 3A4 (Homo sapiens, UniProt P08684). Put plainly: Inhibition of CYP3A4 up to 50 uM. The class given is ADME.
Cytochrome P450 3A4, sequence (P08684 whole entry): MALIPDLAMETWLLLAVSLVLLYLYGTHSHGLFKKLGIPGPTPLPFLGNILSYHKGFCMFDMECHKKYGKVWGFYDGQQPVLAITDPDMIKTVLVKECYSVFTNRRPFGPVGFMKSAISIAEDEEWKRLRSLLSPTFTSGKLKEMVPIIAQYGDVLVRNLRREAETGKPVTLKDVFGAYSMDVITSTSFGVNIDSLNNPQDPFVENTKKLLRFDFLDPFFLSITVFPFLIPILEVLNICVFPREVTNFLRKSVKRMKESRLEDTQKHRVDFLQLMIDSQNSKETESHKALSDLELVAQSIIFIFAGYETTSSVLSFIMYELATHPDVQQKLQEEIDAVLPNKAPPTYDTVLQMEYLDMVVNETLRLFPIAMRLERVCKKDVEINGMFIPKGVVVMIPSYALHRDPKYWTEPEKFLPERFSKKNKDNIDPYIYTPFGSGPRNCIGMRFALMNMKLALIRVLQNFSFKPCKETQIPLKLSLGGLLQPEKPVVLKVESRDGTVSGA
Data set [2] is described as follows: Volume of distribution at steady state in rhesus monkey at 2 mg/kg, iv and 4 mg/kg, po. The class given is ADME, organism-based, Macaca mulatta. The settings on record: in vivo, read-out: Vdss. The gist of the method: (§1)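 Single iv and single oral doses, given as the bis-HCl salt, in rat, dog and rhesus, n = 3 per species (dog oral n = 2). The iv vehicle was DMSO/PEG400/water 20%/60%/20%. Oral vehicle was PEG400 for rat and dog and PEG400/water 70%/30% for rhesus. Values are mean ± SD.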

In data set [3] the test system is Hepatitis C virus. Put plainly: Antiviral activity against HCV1b infected in humanized uPA+/+-SCID mouse assessed as reduction of plasma viral RNA level at 50 mg/kg, ip bid for 4 days. Type of data set: functional, Hepacivirus hominis. The settings on record: route intraperitoneal. The method, boiled down: (§2)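 Three chimeric uPA+/+-SCID mice with human hepatocytes, infected with genotype 1b HCV, received the dose intraperitoneally twice daily for 4 days in PEG400/water 30%/70%. Three vehicle-only mice were dosed for four days as controls. Plasma HCV RNA change is reported per animal and as mean, in log10 (lower limit 315 IU/mL). Follow-up ran to day 21. Plasma trough drug was measured 12 h after the last dose.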

Data set [4] is described as follows: Intrinsic clearance in rat liver microsomes assessed per mg of protein in presence of UDPGA. Type of data set: ADME, Microsome.
Data set [5] in a line: Clearance in rhesus monkey at 2 mg/kg, iv and 4 mg/kg, po. Type of data set: ADME, organism-based, Macaca mulatta. The settings on record: in vivo. The gist of the method: (§3)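 Single-dose PK of the bis-HCl salt, n = 3 per species (dog po n = 2). Intravenous doses: rat 3, dog 1, rhesus 2 mg/kg, in DMSO/PEG400/water 20%/60%/20%. Oral doses: rat 3, dog 2, rhesus 4 mg/kg, in PEG400 for rat and dog and PEG400/water 70%/30% for rhesus.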

Data set [6] deals with Hepatitis C virus. Description: Antiviral activity against HCV1b infected in human Huh-7 cells assessed as inhibition of viral RNA replication after 96 hrs by ELISA assay in presence of 50% normal human serum. Type of data set: functional, organism-based, Hepacivirus hominis. The settings on record: genotype 1b, Huh-7, 96 h. In general terms: An ELISA detects its analyte on a solid surface through an enzyme-linked reagent.

Data set [7] concerns the target T2, DNA polymerase alpha catalytic subunit (Homo sapiens) (UniProt P09884).
T2 sequence (whole entry): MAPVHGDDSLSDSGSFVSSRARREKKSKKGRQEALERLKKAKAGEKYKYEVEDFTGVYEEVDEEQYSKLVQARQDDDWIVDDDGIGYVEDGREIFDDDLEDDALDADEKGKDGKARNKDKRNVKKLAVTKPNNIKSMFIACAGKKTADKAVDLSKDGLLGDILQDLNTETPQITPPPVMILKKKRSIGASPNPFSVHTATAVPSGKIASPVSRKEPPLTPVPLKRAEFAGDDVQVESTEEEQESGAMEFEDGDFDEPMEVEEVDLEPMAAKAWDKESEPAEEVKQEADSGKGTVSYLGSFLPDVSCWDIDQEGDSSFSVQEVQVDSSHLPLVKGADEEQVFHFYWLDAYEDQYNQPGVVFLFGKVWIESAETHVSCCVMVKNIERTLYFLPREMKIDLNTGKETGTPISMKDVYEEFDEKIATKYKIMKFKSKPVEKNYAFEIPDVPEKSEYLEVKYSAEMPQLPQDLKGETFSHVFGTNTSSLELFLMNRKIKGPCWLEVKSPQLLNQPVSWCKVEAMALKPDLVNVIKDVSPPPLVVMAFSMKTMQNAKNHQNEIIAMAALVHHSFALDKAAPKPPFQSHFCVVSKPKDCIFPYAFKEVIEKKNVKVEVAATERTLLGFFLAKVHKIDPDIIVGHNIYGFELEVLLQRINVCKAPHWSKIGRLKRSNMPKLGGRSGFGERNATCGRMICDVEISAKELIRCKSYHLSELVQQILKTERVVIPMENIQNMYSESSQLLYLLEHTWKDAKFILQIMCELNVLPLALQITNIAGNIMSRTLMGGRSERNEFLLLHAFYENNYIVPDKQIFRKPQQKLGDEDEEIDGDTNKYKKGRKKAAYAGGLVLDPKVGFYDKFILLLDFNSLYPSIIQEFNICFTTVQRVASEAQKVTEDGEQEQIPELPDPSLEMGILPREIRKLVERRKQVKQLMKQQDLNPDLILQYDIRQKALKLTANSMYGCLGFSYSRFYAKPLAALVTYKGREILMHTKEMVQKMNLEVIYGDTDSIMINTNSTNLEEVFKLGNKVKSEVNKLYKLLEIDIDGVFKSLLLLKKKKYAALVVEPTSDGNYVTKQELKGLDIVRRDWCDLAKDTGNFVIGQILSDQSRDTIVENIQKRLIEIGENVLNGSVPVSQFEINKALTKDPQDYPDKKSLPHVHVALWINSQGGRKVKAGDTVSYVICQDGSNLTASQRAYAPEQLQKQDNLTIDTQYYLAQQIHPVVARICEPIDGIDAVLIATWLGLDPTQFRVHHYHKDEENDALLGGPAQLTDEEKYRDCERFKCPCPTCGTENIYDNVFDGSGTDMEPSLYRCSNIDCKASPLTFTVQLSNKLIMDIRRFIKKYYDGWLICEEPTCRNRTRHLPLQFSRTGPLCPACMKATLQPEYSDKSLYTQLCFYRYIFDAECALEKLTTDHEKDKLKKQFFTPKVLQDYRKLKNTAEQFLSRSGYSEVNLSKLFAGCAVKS
Put plainly: Inhibition of human DNA polymerase alpha up to 50 uM.

The test system of data set [8] is Hepatitis C virus. Put plainly: Antiviral activity against HCV1b infected in humanized uPA+/+-SCID mouse assessed as reduction of viremia at 50 mg/kg, ip bid for 4 days. Type of data set: functional, Hepacivirus hominis. The settings on record: route intraperitoneal. The gist of the method:
as §2

For data set [9], the target named is DNA polymerase beta (Homo sapiens) (UniProt P06746). Put plainly: Inhibition of human DNA polymerase beta up to 50 uM.
The nature of data set [10]: AUC in rhesus monkey at 4 mg/kg, po. The class given is ADME, organism-based, Macaca mulatta. Also on record: dose 4 mg/kg, route oral. The settings on record: plasma. The gist of the method:
as §3

Data set [11] can be described thus: Terminal half life in dog at 1 mg/kg, iv and 2 mg/kg, po. The class given is ADME, organism-based, Canis lupus familiaris. The settings on record: in vivo. The method, boiled down: as §1

Activity calls are given as the source filed them. A value given as a limit tells only on which side of the number the result lay.

Cytochrome P450 2D6, sequence (P10635 whole entry): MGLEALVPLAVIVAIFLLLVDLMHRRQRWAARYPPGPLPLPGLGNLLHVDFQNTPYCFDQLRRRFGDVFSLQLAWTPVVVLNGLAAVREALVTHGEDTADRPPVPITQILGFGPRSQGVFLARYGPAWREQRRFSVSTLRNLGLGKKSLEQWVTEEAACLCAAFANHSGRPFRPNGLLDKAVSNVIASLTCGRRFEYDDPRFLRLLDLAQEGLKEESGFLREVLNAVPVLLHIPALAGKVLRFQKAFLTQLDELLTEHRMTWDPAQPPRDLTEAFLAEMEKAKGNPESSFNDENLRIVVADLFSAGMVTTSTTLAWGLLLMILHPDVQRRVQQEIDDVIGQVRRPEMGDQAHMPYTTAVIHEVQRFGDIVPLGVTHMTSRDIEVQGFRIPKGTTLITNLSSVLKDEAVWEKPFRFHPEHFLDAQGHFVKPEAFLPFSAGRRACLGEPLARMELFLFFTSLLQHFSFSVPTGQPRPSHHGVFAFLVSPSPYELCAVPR

As to `CN(C)CCN(C)[C@H]1COc2ccccc2-c2c(C3CCCCC3)c3ccc(C(=O)O)cc3n2C1` [MK-3281], the “inhibition (INH)” value (against Cytochrome P450 2D6; in data set [1]; at Cytochrome P450 3A4) was “Not Active” in each case. Also, the Vd in data set [2] is 2.2 L/kg. Further, the “fold change (FC)” value with Hepatitis C virus [3] was 3.13; with Hepatitis C virus [8] it was -3.94. For the same compound, the microsomal CLint – broadly, a measure of how fast metabolising enzymes remove a compound, apart from limits set by blood flow – in data set [4] was < 4 µL/min/mg. The compound also registered a clearance in data set [5] of 7 mL/min/kg. Moreover, the EC50 (commonly the concentration at which the effect is half-maximal) in the data set with Hepatitis C virus [6] is 110 nM. Also, the inhibition result in [7] and in [9] was “inactive” each time. For the same compound, in data set [10], the AUC (as a rule, the area under the concentration-time curve, a measure of exposure) turned out to be 7.4 µM·h. Also, the half-life – broadly, the time needed for the level to fall by half in the phase considered – in data set [11] was 366 min.

The record behind these values is ChEMBL document CHEMBL1649090, “Discovery of (7R)-14-cyclohexyl-7-{[2-(dimethylamino)ethyl](methyl) amino}-7,8-dihydro-6H-indolo[1,2-e][1,5]benzoxazocine-11-carboxylic acid (MK-3281), a potent and orally bioavailable finger-loop inhibitor of the hepatitis C virus NS5B polymerase” (J Med Chem, 2011).
